Numbering of substitutions follows the chain as printed. Entries after “also recorded” stand apart in the source; their conditions may differ.
Key:
[1] = biological target: T1, apo‐EntB (wild‐type EntB) (Escherichia coli, UniProt P0ADI4); test: Fluorescence anisotropy binding assay, wild-type EntB
T1 sequence (P0ADI4 1-285): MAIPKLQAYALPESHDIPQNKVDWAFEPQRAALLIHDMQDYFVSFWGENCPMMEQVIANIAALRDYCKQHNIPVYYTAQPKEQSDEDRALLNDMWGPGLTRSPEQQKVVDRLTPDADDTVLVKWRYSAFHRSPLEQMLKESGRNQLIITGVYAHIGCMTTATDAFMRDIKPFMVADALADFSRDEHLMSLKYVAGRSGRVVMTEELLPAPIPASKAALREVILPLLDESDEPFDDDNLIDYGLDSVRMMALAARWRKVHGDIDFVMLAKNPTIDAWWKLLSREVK
Procedure, shortened: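 The test compound was held at 2 μM and purified protein was titrated in. Buffer was 50 mM HEPES pH 8.0, 150 mM NaCl, 1 mM TCEP, with 10 min preincubation at RT. Anisotropy was read at 21°C (ex 315 nm, em 437 nm, 10 nm slits), G-factor corrected, in triplicate. Apparent KD came from a one-site total-binding fit.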

EntB variant R196A = biological target: T2, EntB variant R196A (Escherichia coli, UniProt P0ADI4, R196A); test: Fluorescence anisotropy binding assay, EntB R196A; details: EntB R196A titrated into 2.00 μM 2,3‐DHB; apparent K D not determinable (no saturation)
T2 sequence (P0ADI4 1-285 R196A): T1 sequence (P0ADI4 1-285) with R196A

[2] = biological target: T3, wild‐type EntB isochorismatase (Escherichia coli, UniProt P0ADI4); test: EntB‐LDH coupled isochorismatase activity assay, wild-type EntB; assay type: biochemical; details: for Isochorismate apparent K m / V max: 0.1 μM EntB
T3 sequence (P0ADI4 1-285): T1 sequence (P0ADI4 1-285)
Procedure, shortened: (§1)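 His-tagged EntB (pCA24N, E. coli AG-1, IMAC-purified) at 0.10 μM was preincubated 10 min at RT with 1.50 unit/mL LDH and 350 μM NADH in 50 mM HEPES pH 8.0, 150 mM NaCl, 1 mM TCEP. Substrate was a ~3:2 chorismate:isochorismate mix made with EntC and 5 mM MgCl2 on ice for 20 min, then filtered. It was added at 6.2–73.9 μM, and OD340 loss was followed at 21°C. Test compound was at 0, 100, 250 or 400 μM. Km and Vmax came from Michaelis–Menten fits, and Ki from an Eadie–Hofstee slope replot.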

[3] = biological target: T4, EntB R196A isochorismatase (Escherichia coli, UniProt P0ADI4, R196A); test: EntB‐LDH coupled isochorismatase activity assay, EntB R196A; assay type: biochemical
T4 sequence (P0ADI4 1-285 R196A): T1 sequence (P0ADI4 1-285) with R196A
Procedure, shortened: as §1

[4] = biological target: T5, EntB‐driven EntC reaction (Escherichia coli, UniProt P0ADI4); test: Isothermal titration microcalorimetry of the EntC–EntB coupled reaction; assay type: biochemical; details: 313 nM EntC, 1293 nM EntB, 0, 250, 500 μM DHB, 30°C
T5 sequence (P0ADI4 1-285): T1 sequence (P0ADI4 1-285)
Procedure, shortened: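 The sample cell held 313 nM EntC with or without EntB (162–2587 nM). Two injections of 79 μM chorismate were given 10 min apart, stirring at 300 RPM. Integrated heats were corrected for buffer injection and chorismate dilution heats.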

EntB = details: compared with 2,5‐DHB and 3,5‐DHB; ref Khalil & Pawelek, 2009; cited from earlier work

O=C(O)c1cccc(O)c1O [2,3‐DHB, 2,3‐dihydroxybenzoic acid]
Kd [1]: 8.95 µM
affinity relative to wild‐type EntB (EntB variant R196A): much lower affinity than wild‐type EntB
IC50 [2]: 360 µM
Isochorismate apparent K m ([2]; 100 μM 2,3‐DHB): 16.24 ± 1.57 µM
V max ([2]; 100 μM 2,3‐DHB): 5.25 ± 0.17 µM/min
Isochorismate apparent K m ([2]; 250 μM 2,3‐DHB): 22.12 ± 3.25 µM
V max ([2]; 250 μM 2,3‐DHB): 4.99 ± 0.52 µM/min
Isochorismate apparent K m ([2]; 400 μM 2,3‐DHB): 32.55 ± 0.23 µM
V max ([2]; 400 μM 2,3‐DHB): 5.33 ± 0.05 µM/min
mode of inhibition ([2]; Eadie–Hofstee plot, linear fits converge at the ordinate): competitive inhibition
IC50 [3]: 692 µM
effect on heat evolution (integrated reaction heats) [4]: suppression of integrated reaction heats; also recorded: heat evolution decreased in a DHB‐dependent manner
quenching of EntB intrinsic fluorescence (EntB): able to specifically quench EntB fluorescence; also recorded: most strongly quenched
